Data taken from ChEMBL document CHEMBL1124035, “1-Amino-substituted 4-methyl-5H-pyrido[4,3-b]indoles (gamma-carbolines) as tricyclic analogues of ellipticines: a new class of antineoplastic agents” (1988).

Legend:
[1] = tested on: Mus musculus; test: Antitumor activity against C38 adenocarcinoma cells at a dose of 100 mg/kg administered intravenously on D1 to mice; tumor volume at D38 (T/C); conditions: route intravenous
[2] = tested on: Mus musculus; test: Antitumor activity against P388 cells at a dose of 40 mg/kg administered intraperitoneally to P388 leukemia model; assay type: functional; conditions: route intraperitoneal
Procedure, shortened: (§1)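 Mice were inoculated ip with 10^6 P388 leukemia cells at D0, then given a single ip drug dose on D1. Weight change was recorded. T/C % = median survival day of treated / controls × 100; survivors counted at D30; 10 mice per dose group, 20 controls.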

[3] = tested on: Mus musculus; test: Median survival day in L1210 leukemia mice model when a dose of 40 mg/kg administered intravenously; assay type: functional; conditions: route intravenous
Procedure, shortened: (§2)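 L1210 leukaemia in CDF1 hybrid male or female mice, 10 per group. At D0, 10^5 viable cells were inoculated ip, followed by a single iv dose on D1. Median survival day was recorded, and T/C was calculated as treated/control median survival × 100.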

[4] = tested on: Mus musculus; test: Weight change in g when a dose of 40 mg/kg administered intraperitoneally to P388 leukemia model; conditions: route intraperitoneal
[5] = tested on: Mus musculus; test: Median survival day in P388 cell line when a dose of 40 mg/kg administered intraperitoneally to P388 leukemia model; assay type: functional; conditions: route intraperitoneal
Procedure, shortened: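 P388 leukaemia in CDF1 hybrid mice, 10 per group. At D0, 10^6 viable cells were inoculated ip, followed by a single ip dose of drug in distilled water on D1. Weight change, median survival day, T/C (treated/control median survival × 100) and survivors at D30 were recorded. Controls were 20 mice.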

[6] = tested on: Mus musculus; test: Weight change in g when a dose of 5 mg/kg administered intraperitoneally B16 melanoma infected mice; assay type: functional; conditions: route intraperitoneal
Procedure, shortened: (§3)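 Hybrid BDF1 mice were inoculated ip at D0 with 0.5 mL of B16 melanoma homogenate (1 g tumor in 10 mL physiological serum). Drug was given ip daily on days 1-9, with cis-platinum 0.5 mg/kg as positive control on the same schedule.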

[7] = tested on: Mus musculus; test: Antitumor activity against P388 cells at a dose of 80 mg/kg administered intraperitoneally to P388 leukemia model; assay type: functional; conditions: dose 40 mg/kg; route intraperitoneal; in the assay text read “40 mg/kg” for “80 mg/kg”
Procedure, shortened: as §1

[8] = tested on: Mus musculus; test: Weight change in g when a dose of 100 mg/kg intravenous administration to P388 leukemia mice model; assay type: functional
Procedure, shortened: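 Mice (10 per group) were inoculated ip at D0 with 10^6 P388 leukemia cells and given a single iv dose at D1. Read-outs were weight change (g), median survival day, T/C % versus controls and survivors at D30.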

[9] = tested on: Mus musculus; test: Antitumor activity against P388 cells at a dose of 10 mg/kg administered intraperitoneally to P388 leukemia model; assay type: functional; conditions: route intraperitoneal
Procedure, shortened: as §1

[10] = tested on: Mus musculus; test: Median survival day in L1210 leukemia mice model when a dose of 20 mg/kg administered intravenously; assay type: functional; conditions: route intravenous
Procedure, shortened: as §2

[11] = tested on: Mus musculus; test: Antitumor activity against P388 leukemia in mice at a dose of 20 mg/kg administered intraperitoneally; assay type: functional, organism-based; design: dose 20 mg/kg
Procedure, shortened: (§4)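 CDF1 hybrid male or female mice, 10 per group, were inoculated ip with 10^6 viable P388 cells on day 0. Drugs in distilled water were given ip (0.1 mL/10 g body weight) daily D1-5. Vehicle, 5-fluorouracil and BD 84 were given the same way. T/C = median survival day of treated / controls × 100; T/C > 128% was significant; cures counted at D60.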

[12] = tested on: Mus musculus; test: Median survival day of B16 melanoma infected mice when a dose of 2.5 mg/kg administered intraperitoneally; assay type: functional; conditions: route intraperitoneal
Procedure, shortened: (§5)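 B16 melanoma in hybrid BD F1 mice. At D0 each mouse was inoculated ip with 0.5 mL of homogenate made from 1 g of tumour in 10 mL of physiological serum. Compounds were given ip daily at the stated doses for 9 days (D1-9), with cis-platinum 0.5 mg/kg under the same schedule as positive control.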

[13] = tested on: Mus musculus; test: Antitumor activity against L1210 cells at a dose of 40 mg/kg administered intravenously to mice; assay type: functional; conditions: route intravenous
Procedure, shortened: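 P388 (10^6 cells) or L1210 (10^5 cells) leukemia was inoculated ip in mice at D0, followed by a single iv drug treatment on D1. Weight change was recorded. T/C % = median survival day of treated / controls × 100; survivors noted at D30; 10-15 mice per group.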

[14] = tested on: Mus musculus; test: Weight change in g when a dose of 80 mg/kg administered intraperitoneally to P388 leukemia model; conditions: route intraperitoneal
[15] = tested on: Mus musculus; test: Weight change in g when a dose of 30 mg/kg administered intraperitoneally to mice; assay type: functional; conditions: route intraperitoneal
[16] = tested on: Mus musculus; test: Antitumor activity against B16 melanoma cells at a dose of 30 mg/kg administered intraperitoneally to mice; assay type: functional; conditions: route intraperitoneal
Procedure, shortened: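 Hybrid BD F1 mice were inoculated ip at D0 with 0.5 mL of B16 melanoma homogenate (1 g tumor in 10 mL physiological serum). Drugs were given ip daily D1-9. Cisplatin 0.5 mg/kg was the positive control under the same schedule.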

[17] = tested on: Mus musculus; test: Survivors at day 60 when a dose of 10 mg/kg to B16 melanoma infected mice; 4/10; assay type: functional
[18] = tested on: Mus musculus; test: Antitumor activity against P388 leukemia in mice at a dose of 20 mg/kg administered intraperitoneally for 5 days; assay type: functional; conditions: route intraperitoneal
Procedure, shortened: as §4

[19] = tested on: Mus musculus; test: Survivors at day 60 when a dose of 5 mg/kg to B16 melanoma infected mice; 0/10; assay type: functional
[20] = tested on: Mus musculus; test: Median survival day in B16 melanoma cell line when a dose of 30 mg/kg administered intraperitoneally to mice; assay type: functional; conditions: route intraperitoneal
Procedure, shortened: as §5

[21] = tested on: Mus musculus; test: Antitumor activity against P388 leukemia in mice at a dose of 30 mg/kg administered intraperitoneally for 5 days; assay type: functional, organism-based; design: dose 30 mg/kg
Procedure, shortened: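 CDF1 hybrid male or female mice, 10 per group, were inoculated ip on day 0 with 10^6 viable P388 leukemia cells. Drug in distilled water was given ip (0.1 mL/10 g body weight) daily on days 1-5, with vehicle, 5-fluorouracil and BD 84 controls given the same way. T/C = median survival of treated/controls × 100; T/C > 128% counted as significant.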

[22] = tested on: Mus musculus; test: Weight change in g when a dose of 10 mg/kg administered intraperitoneally to B16 melanoma infected mice; assay type: functional; conditions: route intraperitoneal
Procedure, shortened: as §3

[23] = tested on: Mus musculus; test: Median survival day of B16 melanoma infected mice, when a dose of 5 mg/kg administered intraperitoneally; assay type: functional; conditions: route intraperitoneal
Procedure, shortened: as §5

[24] = tested on: Mus musculus; test: Median survival day of B16 melanoma infected mice, when a dose of 2.5 mg/kg administered intraperitoneally; assay type: functional; conditions: route intraperitoneal
Procedure, shortened: as §5

[25] = tested on: Mus musculus; test: Weight change in g when a dose of 20 mg/kg administered intraperitoneally to P388 leukemia infected mice; assay type: functional; conditions: route intraperitoneal
Procedure, shortened: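 P388 model with a single ip dose. Mice (10 per group) were inoculated ip at D0 with 10^6 P388 cells and given one ip drug dose at D1. Body-weight change (g), median survival day, T/C and survivors at D30 were recorded.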

[26] = tested on: Mus musculus; test: Survivors at day 60 when a dose of 5 mg/kg to B16 melanoma infected when tested in 10 mice; assay type: functional
[27] = tested on: Mus musculus; test: Survivors at day D32 when a dose of 25 mg/kg administered intravenously to mice (C38 adenocarcinoma cell lines) when tested in 10 mice; assay type: functional; conditions: route intravenous
Procedure, shortened: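 Hybrid BDF1 mice, 10 per test, were implanted sc with a standard 3-mm³ fragment of C38 colon adenocarcinoma. Drug was given iv either on D1 alone or on D2 and D9. Animals were followed per NCI (Geran) protocol.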

CCN(CC)CCCNc1ncc(C)c2c1c1cc(O)ccc1n2C
Tumor volume [1]: 36% | T/C [2]: 202% | Median survival day [3]: 13.3 | Weight change [4]: -5.2 g | Median survival day [5]: 23 | Weight change [6]: 0.2 g | T/C [7]: 202% | Weight change [8]: -1.6 g | T/C [9]: 156% | Median survival day [10]: 11.8 | T/C [11]: Toxic | Median survival day [12]: 35.25 | T/C [13]: 149%

CCN(CC)CCCNc1[nH]cc(C)c2nc3ccc(O)cc3c1-2
Weight change [14]: -1.7 g | Weight change [15]: -1 g | T/C [16]: 33% | Survivors [17]: 4 | T/C [18]: 238% | Survivors [19]: 0 | Median survival day [20]: 9 | T/C [21]: Toxic

Cc1cnc(NCCCN(C)C)c2c3cc(O)ccc3n(C)c12
Weight change [22]: -1.9 g | Median survival day [23]: 50 | Median survival day [24]: 32.6 | Weight change [25]: -2.5 g | Survivors [26]: 1 | Survivors [27]: 10
